Assay results of several laboratories.
Protocols differ between the studies behind these lines.
Effect on: cell growth or viability

Structure (SMILES) | cell line | test | setting | measurement | result
CCOC(=O)C1=C(CN2CCC[C@@H]2C(=O)Nc2cccc(B(O)O)c2)NC(c2nccs2)=N[C@H]1c1ccc(F)cc1Br | HePAD38 | CCK-8 | 6 days | CC50 | 18.4 µM
NC(=S)NN=Cc1ccc(OC(=O)CN2C(=O)CSC2=O)c(Cl)c1 | HEK293 | MTT | 50 µg/mL, 24 h | viability | > 70%
CCOC(=O)C1=C(CN2CCC[C@@H]2C(=O)Nc2ccc(B(O)O)cc2)NC(c2nccs2)=N[C@H]1c1ccc(F)cc1Br | HePAD38 | CCK-8 | 6 days | CC50 | 26.5 µM
CCOC(=O)c1cnc2c([N+](=O)[O-])cc(C(F)(F)F)cc2c1NCc1ccc(C(F)(F)F)cc1 | HEK293 | resazurin | 72 h | CC50 | ~9 µM
CC(C)(C)CNc1nc(-c2cccs2)nc(Cl)c1-c1c(F)cc(C#N)cc1F | HEK293 | resazurin | 48 h | CC50 | > 50 µM
Cc1ccc(S(=O)(=O)NNc2ccc([N+](=O)[O-])cc2[N+](=O)[O-])cc1 | HEK293 | MTT | 62.5 µg/mL | viability | 82.7%
CC(C)[C@@H](C)Nc1nc(-c2cccs2)nc(Cl)c1-c1c(F)cc([N+](=O)[O-])cc1F | HEK293 | resazurin | 48 h | CC50 | 20.2 µM
Nc1ccn([C@@H]2O[C@H](CO)[C@@H](O)C2(F)F)c(=O)n1 | HEK293 | MTT | 0.625 µg/mL, 24 h | viability | 83.8%
CCOc1cc(C=NNC(N)=S)ccc1OC(=O)CN1C(=O)CSC1=O | HEK293 | MTT | 40 µg/mL, 24 h | viability | > 70%
C#Cc1cc(F)c(-c2c(Cl)nc(-c3cccs3)nc2NCC2(C)N=N2)c(F)c1 | HEK293 | resazurin | 48 h | CC50 | > 20 µM
